Source: ChEMBL document CHEMBL1641580, “Identification of 3-phenylaminoquinolinium and 3-phenylaminopyridinium salts as new agents against opportunistic fungal pathogens” (Bioorg Med Chem, 2011)

Legend:
[1] = system: Aspergillus fumigatus; experiment: Antifungal activity against Aspergillus fumigatus ATCC 90906 by microscopy; type: functional
Method in brief: (§1)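 Modified NCCLS microdilution. Samples in DMSO serially diluted in saline and tested in duplicate against inocula standardized to 0.5 McFarland. Broths: C. albicans SDB or RPMI 1640; C. neoformans SDB; A. fumigatus YM broth. Highest final concentration 20 µg/mL. MIC read visually as the lowest concentration with no detectable growth (for Alamar Blue wells, no blue-to-pink change).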

[2] = system: Candida albicans; experiment: Antifungal activity against Candida albicans ATCC 90028 assessed as inhibition of fungal growth by alamar blue assay; type: functional, organism-based
Method in brief: (§2)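 Broth microdilution modified from NCCLS. DMSO stocks serially diluted in saline and plated in duplicate. Inoculum set by 0.5 McFarland standard. Media: C. albicans in SDB or RPMI 1640; C. neoformans in SDB; A. fumigatus in RPMI-1640 + 5% Alamar Blue. Highest final concentration 20 µg/mL. Plates read before and after incubation by fluorescence 544ex/590em (A. fumigatus) or OD 630 nm. IC50 from percent growth vs concentration.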

[3] = system: Cryptococcus neoformans; experiment: Fungicidal activity against Cryptococcus neoformans ATCC 90113; type: functional
[4] = system: Aspergillus fumigatus; experiment: Antifungal activity against Aspergillus fumigatus ATCC 90906 assessed as inhibition of fungal growth by alamar blue assay; type: functional, organism-based; method in brief: as §2
[5] = system: Cryptococcus neoformans; experiment: Antifungal activity against Cryptococcus neoformans ATCC 90113 by microscopy; type: functional
Method in brief: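 Modified NCCLS microdilution. Samples in DMSO serially diluted in saline and tested in duplicate against inocula standardized to 0.5 McFarland. Highest final concentration 20 µg/mL. MIC read visually as the lowest concentration with no detectable growth (for Alamar Blue wells, no blue-to-pink change).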

[6] = system: Cryptococcus neoformans; experiment: Antifungal activity against Cryptococcus neoformans ATCC 90113 assessed as inhibition of fungal growth by alamar blue assay; type: functional, organism-based; method in brief: as §2
[7] = Cytotoxicity against african green monkey Vero cells after 48 hrs by neutral red assay; type: cell-based; details: chlorocebus sabaeus, read-out: TC50
Method in brief: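 Vero kidney fibroblasts seeded at 25,000 cells/well and grown 24 h, then exposed to samples up to 20 µg/ml for 48 h. Viable cells measured by neutral red assay. IC50 taken from growth-inhibition vs concentration curves. DMSO served as vehicle control.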

[8] = system: Aspergillus fumigatus; experiment: Fungicidal activity against Aspergillus fumigatus ATCC 90906; type: functional
[9] = system: Candida albicans; experiment: Antifungal activity against Candida albicans ATCC 90028 by microscopy; type: functional; method in brief: as §1
[10] = system: Candida albicans; experiment: Fungicidal activity against Candida albicans ATCC 90028; type: functional
[11] = Aspergillus fumigatus, ATCC 90906, read-out: IC50

C[n+]1cccc(N(CCCCCC2CCCCC2)c2cccc(Cl)c2)c1.[I-]
MIC [1]: 20 µg/mL
IC50 [2]: 3 µg/mL
MFC [3]: 1.3 µg/mL
IC50 [4, 11]: 12.4 µg/mL
MIC [5]: 1.3 µg/mL
IC50 [6]: 0.7 µg/mL
CC50 at 48 h [7]: > 10 µg/mL
MFC [8]: 20 µg/mL
MIC [9]: 5 µg/mL
MFC [10]: 10 µg/mL

C[n+]1cccc(N(CCCCCC2CCCCC2)c2cccc(C(F)(F)F)c2)c1.[I-]
MIC [1]: 2.5 µg/mL
IC50 [2]: 3 µg/mL
MFC [3]: 5 µg/mL
IC50 [4, 11]: 1.5 µg/mL
MIC [5]: 2.5 µg/mL
IC50 [6]: 1.5 µg/mL
CC50 at 48 h [7]: > 10 µg/mL
MFC [8]: 10 µg/mL
MIC [9]: 5 µg/mL
MFC [10]: 20 µg/mL

Clc1ccc(Nc2cc3ccccc3[n+](CCCCCc3ccccc3)c2)cc1.[I-]
MIC [1]: > 20 µg/mL
IC50 [2]: 15 µg/mL
MFC [3]: 12.5 µg/mL
IC50 [4, 11]: 10 µg/mL
MIC [5]: 6.3 µg/mL
IC50 [6]: 4 µg/mL
CC50 at 48 h [7]: > 25 µg/mL
MFC [8]: > 20 µg/mL
MIC [9]: > 20 µg/mL
MFC [10]: > 20 µg/mL

C[n+]1c2ccccc2cc2[nH]c3ccc(Br)cc3c21.[I-]
MIC [1]: 10 µg/mL
IC50 [2]: 2.5 µg/mL
MIC [5]: 20 µg/mL
IC50 [6]: 2.5 µg/mL
CC50 at 48 h [7]: 0.93 µg/mL
MIC [9]: > 20 µg/mL

Cc1ccc(N(CCCCCC2CCCCC2)c2ccc[n+](C)c2)cc1.[I-]
MIC [1]: 5 µg/mL
IC50 [2]: 1.5 µg/mL
MFC [3]: 5 µg/mL
IC50 [4, 11]: 1.5 µg/mL
MIC [5]: 2.5 µg/mL
IC50 [6]: 1.5 µg/mL
CC50 at 48 h [7]: > 10 µg/mL
MFC [8]: 5 µg/mL
MIC [9]: 2.5 µg/mL
MFC [10]: 10 µg/mL

C[n+]1c2ccc(Cl)cc2cc2c1c1ccccc1n2CCCCCC1CCCCC1.[I-]
MIC [1]: 1.3 µg/mL
IC50 [2]: 0.6 µg/mL
MFC [3]: 10 µg/mL
MIC [5]: 2.5 µg/mL
IC50 [6]: 0.9 µg/mL
CC50 at 48 h [7]: 1.4 µg/mL
MFC [8]: > 20 µg/mL
MIC [9]: 1.3 µg/mL
MFC [10]: > 20 µg/mL

C[n+]1cccc(N(CCCCCC2CCCCC2)c2ccc(C(F)(F)F)cc2)c1.[I-]
MIC [1]: 2.5 µg/mL
IC50 [2]: 1 µg/mL
MFC [3]: 5 µg/mL
IC50 [4, 11]: 1.5 µg/mL
MIC [5]: 2.5 µg/mL
IC50 [6]: 1.5 µg/mL
CC50 at 48 h [7]: > 10 µg/mL
MFC [8]: 5 µg/mL
MIC [9]: 2.5 µg/mL
MFC [10]: 10 µg/mL

C[n+]1c2ccc(Cl)cc2cc2[nH]c3ccccc3c21.[I-]
MIC [1]: > 20 µg/mL
IC50 [2]: 0.5 µg/mL
MFC [3]: > 20 µg/mL
IC50 [4, 11]: 10 µg/mL
MIC [5]: 5 µg/mL
IC50 [6]: 2 µg/mL
MFC [8]: > 20 µg/mL
MIC [9]: 5.5 µg/mL
MFC [10]: > 20 µg/mL

Cc1cccc(N(CCCCCC2CCCCC2)c2ccc[n+](C)c2)c1.[I-]
MIC [1]: 10 µg/mL
IC50 [2]: 3 µg/mL
MFC [3]: 2.5 µg/mL
IC50 [4, 11]: 8.7 µg/mL
MIC [5]: 2.5 µg/mL
IC50 [6]: 1.4 µg/mL
CC50 at 48 h [7]: > 10 µg/mL
MFC [8]: 20 µg/mL
MIC [9]: 5 µg/mL
MFC [10]: 10 µg/mL

C[n+]1cc(N(CCCCCC2CCCCC2)c2ccccc2Cl)cc2ccccc21.[I-]
MIC [1]: 5 µg/mL
IC50 [2]: 0.63 µg/mL
MFC [3]: 0.6 µg/mL
IC50 [4, 11]: 3.1 µg/mL
MIC [5]: 0.3 µg/mL
IC50 [6]: 0.2 µg/mL
MFC [8]: 20 µg/mL
MIC [9]: 1.3 µg/mL
MFC [10]: 1.3 µg/mL

Clc1cccc(Nc2cc3ccccc3[n+](CCCCCC3CCCCC3)c2)c1.[I-]
MIC [1]: 6.3 µg/mL
IC50 [2]: 2 µg/mL
MFC [3]: 50 µg/mL
IC50 [4, 11]: 3.5 µg/mL
MIC [5]: 3.1 µg/mL
IC50 [6]: 2 µg/mL
CC50 at 48 h [7]: > 10 µg/mL
MFC [8]: > 20 µg/mL
MIC [9]: 6.3 µg/mL
MFC [10]: 13 µg/mL

C[n+]1c2cccc(Cl)c2cc2[nH]c3ccccc3c21.O=S(=O)([O-])C(F)(F)F
IC50 [2]: 0.6 µg/mL
IC50 [4, 11]: > 20 µg/mL
MIC [5]: > 20 µg/mL
IC50 [6]: 7 µg/mL
CC50 at 48 h [7]: 5 µg/mL
MIC [9]: > 20 µg/mL

C[n+]1c2cc(Cl)ccc2cc2[nH]c3ccccc3c21.O=S(=O)([O-])C(F)(F)F
IC50 [2]: 3 µg/mL
IC50 [4, 11]: > 20 µg/mL
MIC [5]: > 20 µg/mL
IC50 [6]: 15 µg/mL
CC50 at 48 h [7]: 2.1 µg/mL
MIC [9]: > 20 µg/mL

[I-].c1ccc(Nc2cc3ccccc3[n+](CCCCCC3CCCCC3)c2)cc1
MIC [1]: 2.5 µg/mL
IC50 [2]: 3.5 µg/mL
MFC [3]: 10 µg/mL
IC50 [4, 11]: 1 µg/mL
MIC [5]: 2.5 µg/mL
IC50 [6]: 1.5 µg/mL
MFC [8]: 10 µg/mL
MIC [9]: 10 µg/mL
MFC [10]: > 20 µg/mL

CCc1ccc(N(CCCCCC2CCCCC2)c2ccc[n+](C)c2)cc1.[I-]
MIC [1]: 5 µg/mL
IC50 [2]: 1.3 µg/mL
MFC [3]: 5 µg/mL
IC50 [4, 11]: 2.7 µg/mL
MIC [5]: 0.6 µg/mL
IC50 [6]: 0.4 µg/mL
CC50 at 48 h [7]: 10 µg/mL
MIC [9]: 2.5 µg/mL
MFC [10]: 5 µg/mL

C[n+]1cccc(N(CCCCCC2CCCCC2)c2ccccc2Cl)c1.[I-]
MIC [1]: > 20 µg/mL
IC50 [2]: 2.8 µg/mL
MFC [3]: 2.5 µg/mL
IC50 [4, 11]: 18 µg/mL
MIC [5]: 2.5 µg/mL
IC50 [6]: 2 µg/mL
MFC [8]: > 20 µg/mL
MIC [9]: 5 µg/mL
MFC [10]: 5 µg/mL

C[n+]1c2ccccc2cc2[nH]c3c(Cl)cccc3c21.[I-]
IC50 [2]: > 20 µg/mL
IC50 [6]: > 20 µg/mL
CC50 at 48 h [7]: 3.2 µg/mL

Clc1ccc(Nc2cc3ccccc3[n+](CCCCCC3CCCCC3)c2)cc1.[I-]
IC50 [2]: 2 µg/mL
MFC [3]: > 20 µg/mL
IC50 [4]: Not Active
MIC [5]: 1.6 µg/mL
IC50 [6]: 1 µg/mL
CC50 at 48 h [7]: > 10 µg/mL
MIC [9]: > 20 µg/mL

C[n+]1cccc(N(CCCCCC2CCCCC2)c2ccc(Cl)cc2)c1.[I-]
MIC [1]: 1.6 µg/mL
IC50 [2]: 1.5 µg/mL
IC50 [4, 11]: 1 µg/mL
MIC [5]: 1.6 µg/mL
IC50 [6]: 1 µg/mL
CC50 at 48 h [7]: > 10 µg/mL
MIC [9]: 3.1 µg/mL

C[n+]1c2cc(Cl)ccc2c(Cl)c2[nH]c3ccccc3c21.[I-]
IC50 [2]: 1 µg/mL
MFC [3]: > 20 µg/mL
IC50 [4, 11]: > 20 µg/mL
MIC [5]: 10 µg/mL
IC50 [6]: 6 µg/mL
CC50 at 48 h [7]: 10 µg/mL
MIC [9]: 10 µg/mL
MFC [10]: > 20 µg/mL

Cc1ccccc1N(CCCCCC1CCCCC1)c1ccc[n+](C)c1.[I-]
MIC [1]: > 20 µg/mL
IC50 [2]: 2.6 µg/mL
MFC [3]: 2.5 µg/mL
IC50 [4, 11]: 19 µg/mL
MIC [5]: 2.5 µg/mL
IC50 [6]: 1.5 µg/mL
MFC [8]: > 20 µg/mL
MIC [9]: 5 µg/mL
MFC [10]: 5 µg/mL

C[n+]1c2ccccc2cc2[nH]c3ccc(Cl)cc3c21.[I-]
IC50 [2]: 4.5 µg/mL
IC50 [4, 11]: > 20 µg/mL
MIC [5]: > 20 µg/mL
IC50 [6]: 15 µg/mL
CC50 at 48 h [7]: 1.5 µg/mL
MIC [9]: > 20 µg/mL

C[n+]1c2ccccc2cc2[nH]c3cccc(Cl)c3c21.[I-]
IC50 [2]: > 20 µg/mL
IC50 [4, 11]: > 20 µg/mL
IC50 [6]: > 20 µg/mL
CC50 at 48 h [7]: > 4.7 µg/mL
